Measured values from ChEMBL document CHEMBL1212925, “Replacement of imidazolyl by pyridyl in biphenylmethylenes results in selective CYP17 and dual CYP17/CYP11B1 inhibitors for the treatment of prostate cancer” (J Med Chem, 2010).

Experiments:
[1] = target: T1, Cytochrome P450 11B1, mitochondrial (Homo sapiens, UniProt P15538); assay: Inhibition of human CYP11B1 expressed in hamster fibroblast
T1 sequence (P15538 whole entry): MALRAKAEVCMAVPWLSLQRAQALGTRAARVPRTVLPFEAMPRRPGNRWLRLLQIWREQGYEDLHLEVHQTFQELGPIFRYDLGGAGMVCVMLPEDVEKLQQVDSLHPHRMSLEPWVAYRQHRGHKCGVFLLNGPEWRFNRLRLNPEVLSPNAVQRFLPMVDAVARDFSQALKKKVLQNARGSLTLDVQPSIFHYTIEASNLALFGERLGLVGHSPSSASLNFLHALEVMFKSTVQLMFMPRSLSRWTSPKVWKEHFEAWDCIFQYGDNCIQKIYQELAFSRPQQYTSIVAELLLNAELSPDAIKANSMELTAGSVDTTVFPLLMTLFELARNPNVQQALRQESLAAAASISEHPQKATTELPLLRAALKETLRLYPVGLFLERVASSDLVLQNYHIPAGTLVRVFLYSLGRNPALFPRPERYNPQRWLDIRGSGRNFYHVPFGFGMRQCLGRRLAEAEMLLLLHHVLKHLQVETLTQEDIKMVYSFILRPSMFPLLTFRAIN
Procedure, shortened: (§1)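 V79 MZh hamster fibroblasts expressing human CYP11B1 or CYP11B2 incubated with [14C]11-deoxycorticosterone substrate at 100 nM and inhibitor at varied concentrations. Product formation monitored by HPTLC with phosphoimager. IC50 from mean of at least three tests; SD within 5%.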

Aromatase = target: T2, Aromatase (Homo sapiens, UniProt P11511); assay: Inhibition of human placental CYP19
T2 sequence (P11511 whole entry): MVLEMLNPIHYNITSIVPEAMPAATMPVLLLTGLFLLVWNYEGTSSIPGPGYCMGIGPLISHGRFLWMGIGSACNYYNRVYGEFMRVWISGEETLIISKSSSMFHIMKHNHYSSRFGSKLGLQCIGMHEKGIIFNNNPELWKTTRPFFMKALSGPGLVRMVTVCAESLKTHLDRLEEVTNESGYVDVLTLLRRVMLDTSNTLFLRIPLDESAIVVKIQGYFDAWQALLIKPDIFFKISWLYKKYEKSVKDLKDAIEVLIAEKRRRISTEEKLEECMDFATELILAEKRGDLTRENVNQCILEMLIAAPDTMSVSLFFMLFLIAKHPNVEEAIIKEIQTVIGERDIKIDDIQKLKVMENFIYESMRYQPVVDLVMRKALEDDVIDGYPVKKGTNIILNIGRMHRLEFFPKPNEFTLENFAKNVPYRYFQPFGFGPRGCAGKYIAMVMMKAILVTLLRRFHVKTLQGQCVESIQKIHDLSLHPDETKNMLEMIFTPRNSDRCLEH
Procedure, shortened: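 Human placental microsomes with [1β-3H]androstenedione substrate at 500 nM, run in vitro. IC50 values are means of at least three tests; SD within 5%.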

[2] = target: T3, Cytochrome P450 11B2, mitochondrial (Homo sapiens, UniProt P19099); assay: Inhibition of human CYP11B2 expressed in hamster fibroblast; procedure, shortened: as §1
T3 sequence (P19099 whole entry): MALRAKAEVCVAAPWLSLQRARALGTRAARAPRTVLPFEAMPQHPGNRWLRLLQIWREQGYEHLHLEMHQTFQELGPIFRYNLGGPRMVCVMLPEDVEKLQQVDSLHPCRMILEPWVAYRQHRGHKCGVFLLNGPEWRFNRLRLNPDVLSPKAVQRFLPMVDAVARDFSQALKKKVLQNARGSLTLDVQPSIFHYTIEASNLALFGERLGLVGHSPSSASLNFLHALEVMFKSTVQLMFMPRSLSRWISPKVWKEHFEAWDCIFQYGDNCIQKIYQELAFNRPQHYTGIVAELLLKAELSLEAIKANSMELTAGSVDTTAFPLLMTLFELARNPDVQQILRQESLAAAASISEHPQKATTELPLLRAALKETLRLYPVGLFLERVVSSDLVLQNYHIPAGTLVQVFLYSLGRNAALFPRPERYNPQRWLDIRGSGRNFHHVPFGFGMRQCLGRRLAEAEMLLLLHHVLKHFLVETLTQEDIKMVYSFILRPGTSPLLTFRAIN

[3] = target: T4, Steroid 17-alpha-hydroxylase/17,20 lyase (Homo sapiens, UniProt P05093); assay: Inhibition of human CYP17 expressed in Escherichia coli
T4 sequence (P05093 whole entry): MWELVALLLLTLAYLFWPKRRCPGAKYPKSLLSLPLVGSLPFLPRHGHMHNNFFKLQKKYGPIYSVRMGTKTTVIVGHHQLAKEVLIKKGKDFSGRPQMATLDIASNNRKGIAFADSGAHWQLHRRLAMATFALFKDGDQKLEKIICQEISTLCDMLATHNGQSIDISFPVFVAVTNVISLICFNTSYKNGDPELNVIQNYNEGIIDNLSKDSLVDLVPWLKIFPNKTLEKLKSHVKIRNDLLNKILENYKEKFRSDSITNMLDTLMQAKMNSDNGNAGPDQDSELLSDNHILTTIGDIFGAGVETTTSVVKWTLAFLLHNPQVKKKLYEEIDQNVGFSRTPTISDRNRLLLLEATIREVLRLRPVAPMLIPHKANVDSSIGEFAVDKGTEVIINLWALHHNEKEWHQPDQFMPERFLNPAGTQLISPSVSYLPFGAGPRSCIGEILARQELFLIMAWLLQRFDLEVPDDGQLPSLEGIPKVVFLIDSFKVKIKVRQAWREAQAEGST
Procedure, shortened: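 Enzyme source: 50 000 sediment of homogenized E. coli co-expressing human CYP17 and NADPH-P450 reductase. Substrate and product separated by HPLC with UV detection.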

Cytochrome P450 3A4 = Cytochrome P450 3A4 (Homo sapiens, UniProt P08684); assay: Inhibition of recombinant CYP3A4 expressed in baculovirus-infected insect microsome; assay type: ADME
Cytochrome P450 3A4, sequence (P08684 whole entry): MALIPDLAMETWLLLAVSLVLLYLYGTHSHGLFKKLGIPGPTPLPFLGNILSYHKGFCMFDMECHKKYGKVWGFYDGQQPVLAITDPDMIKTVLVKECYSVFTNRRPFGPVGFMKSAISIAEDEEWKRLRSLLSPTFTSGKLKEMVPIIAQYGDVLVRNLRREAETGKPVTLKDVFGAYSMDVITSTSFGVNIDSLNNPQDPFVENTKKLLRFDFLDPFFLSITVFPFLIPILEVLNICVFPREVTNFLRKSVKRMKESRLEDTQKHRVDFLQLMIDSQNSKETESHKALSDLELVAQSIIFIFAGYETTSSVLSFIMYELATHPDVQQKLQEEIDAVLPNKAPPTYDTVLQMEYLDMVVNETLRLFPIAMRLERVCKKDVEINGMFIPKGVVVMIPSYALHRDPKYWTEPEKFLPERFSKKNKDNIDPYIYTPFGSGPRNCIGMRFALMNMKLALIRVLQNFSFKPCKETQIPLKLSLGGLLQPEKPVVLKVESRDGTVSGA

SMILES | IC50 [1] [µM] | IC50 (Aromatase) [µM] | IC50 [2] [µM] | IC50 [3] [µM] | IC50 (Cytochrome P450 3A4) [µM]
Oc1ccc(-c2ccc(Cc3ccncc3)cc2)cc1F | 0.85 | 2.69 | 0.21 | – | –
Nc1ccc(-c2ccc(Cc3ccncc3)cc2)cc1N | 0.902 | > 25 | 0.367 | – | –
Fc1ccc(-c2ccc(Cc3ccncc3)cc2)cc1F | 4.74 | – | 0.273 | 0.598 | –
COc1ccc(-c2ccc(Cc3ccncc3)cc2)cc1F | – | – | – | 3.34 | –
CC(C)(C)OC(=O)Nc1ccc(-c2ccc(Cc3ccncc3)cc2)cc1 | – | – | – | 1.37 | –
CC(C)(C)OC(=O)Nc1ccc(-c2ccc(Cc3ccncc3)cc2)cc1F | – | – | – | > 10 | –
CC(C)(C)OC(=O)Nc1ccc(-c2ccc(Cc3ccncc3)cc2)cc1NC(=O)OC(C)(C)C | – | – | – | > 10 | –
COc1ccc(-c2ccc(Cc3ccncc3)cc2)cc1NC(=O)OC(C)(C)C | – | – | – | > 10 | –
c1cc(Cc2ccc(-c3ccsc3)cc2)ccn1 | 0.415 | – | 0.331 | 0.647 | –
c1csc(-c2ccc(Cc3ccncc3)cc2)c1 | 0.422 | – | 0.796 | 0.647 | –
c1cc(Cc2ccc(-c3ccc4[nH]ccc4c3)cc2)ccn1 | 0.469 | – | 0.231 | 0.76 | –
COc1ccc2cc(-c3ccc(Cc4ccncc4)cc3)ccc2c1 | – | – | – | 2 | –
Oc1ccc2cc(-c3ccc(Cc4ccncc4)cc3)ccc2c1 | 0.627 | – | 1.13 | 0.438 | 1.14
CCC(c1ccc(-c2ccc(OC)cc2)cc1)c1cccnc1 (centres undefined) | – | – | – | > 5 | –
CCC(c1ccncc1)c1ccc(-c2ccc(OC)cc2)cc1 (centres undefined) | – | – | – | 1.61 | –
Oc1ccc(-c2ccc(C(O)n3ccnc3)cc2)cc1 (centres undefined) | – | – | – | > 5 | –
Oc1ccc(-c2ccc(Cc3cccnc3)cc2)cc1 | – | – | – | 4.04 | –
Oc1ccc(-c2ccc(Cc3ccncc3)cc2)cc1 | 0.251 | 3.07 | 0.341 | 0.248 | 3.21
Nc1ccc(-c2ccc(Cc3ccncc3)cc2)cc1 | 0.522 | 24.5 | 0.406 | 0.408 | 2.45
CC(=O)Nc1ccc(-c2ccc(Cc3ccncc3)cc2)cc1 | – | – | – | > 5 | –
CC(=O)Nc1cccc(-c2ccc(Cc3ccncc3)cc2)c1 | 0.307 | – | 0.567 | 0.876 | –
NC(=O)c1ccc(-c2ccc(Cc3ccncc3)cc2)cc1 | – | – | – | 1.79 | –
CCC(c1ccc(-c2ccc(OC)cc2)cc1)n1ccnc1 (centres undefined) | – | – | – | > 5 | –
CC(C)(C(=O)c1cccnc1)c1cccnc1 [METYRAPONE] | – | – | – | > 10 | –
